Measurements: ChEMBL document CHEMBL1153179, “Optimization of orally bioavailable alkyl amine renin inhibitors” (Bioorg Med Chem Lett, 2010)
One block for each molecule: values may come before it. Calls of active or inactive are those of the source. The rule behind the calls is not given here.

Columns and labels:
[1] = biological target: T1, Renin (Homo sapiens, UniProt P00797); experiment: Inhibition of trypsin-activated human recombinant renin
T1 sequence (P00797 whole entry): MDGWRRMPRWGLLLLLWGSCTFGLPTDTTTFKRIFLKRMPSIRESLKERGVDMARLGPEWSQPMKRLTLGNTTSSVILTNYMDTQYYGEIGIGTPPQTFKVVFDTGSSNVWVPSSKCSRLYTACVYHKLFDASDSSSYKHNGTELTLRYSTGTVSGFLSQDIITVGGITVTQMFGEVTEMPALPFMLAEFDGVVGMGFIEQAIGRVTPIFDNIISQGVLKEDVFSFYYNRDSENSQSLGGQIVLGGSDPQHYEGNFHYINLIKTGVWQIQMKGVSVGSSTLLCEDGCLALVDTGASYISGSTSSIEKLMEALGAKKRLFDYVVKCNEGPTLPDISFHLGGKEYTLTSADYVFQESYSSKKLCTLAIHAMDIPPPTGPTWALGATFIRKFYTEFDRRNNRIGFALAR

[2] = biological target: T1, Renin; experiment: Inhibition of human recombinant renin assessed as decrease in plasma renin activity by competitive radioimmunoassay in presence of human plasma
[3] = Cmax in rat at 10 mg/kg, po; format: ADME, organism-based; design: dose 10 mg/kg, route oral; details: in vivo
[4] = Tmax in rat at 10 mg/kg, po; format: ADME, organism-based; design: dose 10 mg/kg, route oral; details: in vivo
[5] = (§1) AUC (0 to t) in rat at 10 mg/kg, po; format: ADME, organism-based, Plasma; design: dose 10 mg/kg, route oral; details: plasma
[6] = Half life in rat at 10 mg/kg, po; format: ADME, organism-based; design: dose 10 mg/kg, route oral; details: in vivo
[7] = Clearance in rat at 2 mg/kg, iv; format: ADME, organism-based; design: dose 2 mg/kg, route intravenous; details: in vivo
[8] = Volume of distribution at steady state in rat at 10 mg/kg, po or 2 mg/kg, iv; format: ADME, organism-based; details: in vivo, read-out: Vdss
[9] = (§2) Oral bioavailability in rat at 10 mg/kg; format: ADME, organism-based; details: in vivo
[10] = Selectivity for human recombinant renin over beta-secretase
[11] = Selectivity for human recombinant renin over cathepsin D
[12] = Selectivity for human recombinant renin over cathepsin E
[13] = Half life in human liver microsomes; format: ADME, Microsome
[14] = Cmax in cynomolgus monkey at 1 mg/kg, po; format: ADME, organism-based, Macaca fascicularis; design: dose 1 mg/kg, route oral; details: in vivo
[15] = Tmax in cynomolgus monkey at 1 mg/kg, po; format: ADME, organism-based, Macaca fascicularis; design: dose 1 mg/kg, route oral; details: in vivo
[16] = AUC (0 to t) in cynomolgus monkey at 1 mg/kg, po; format: ADME, organism-based, Macaca fascicularis; design: dose 1 mg/kg, route oral; details: plasma
[17] = Half life in cynomolgus monkey at 1 mg/kg, po; format: ADME, organism-based, Macaca fascicularis; design: dose 1 mg/kg, route oral; details: in vivo
[18] = Clearance in cynomolgus monkey at 1 mg/kg, iv; format: ADME, organism-based, Macaca fascicularis; design: dose 1 mg/kg, route intravenous; details: in vivo
[19] = Volume of distribution at steady state in cynomolgus monkey at 1 mg/kg, iv or 1 mg/kg, po; format: ADME, organism-based, Macaca fascicularis; details: in vivo, read-out: Vdss
[20] = Oral bioavailability in cynomolgus monkey at 1 mg/kg; format: ADME, organism-based, Macaca fascicularis; details: in vivo
How it was run: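 Cynomolgus monkeys were dosed with the fumarate salt orally at 1 mg/kg and intravenously at 1 mg/kg. Oral bioavailability (F, %) was reported alongside oral Cmax, tmax, AUC(0-t), oral t1/2, IV clearance and Vss.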

[21] = test system: Rattus norvegicus; experiment: Reduction in mean blood pressure in double transgenic rat model of hypertension at 10 mg/kg, po after >20 hrs; format: functional, organism-based; design: dose 10 mg/kg
How it was run: (§3)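 Double transgenic rats expressing human renin and human angiotensinogen (dTGR) given a single 10 mg/kg oral dose; mean arterial pressure followed over 24 h against vehicle-treated animals, with statistical significance assessed.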

[22] = test system: Rattus norvegicus; experiment: as §1; format: ADME, organism-based, Plasma; design: dose 10 mg/kg, route oral; details: in vivo
[23] = test system: Rattus norvegicus; experiment: as §2; format: ADME, organism-based; details: in vivo
[24] = Cmax in cynomolgus monkey at 2 mg/kg, po; format: ADME, organism-based, Macaca fascicularis; design: dose 2 mg/kg, route oral; details: in vivo
[25] = Tmax in cynomolgus monkey at 2 mg/kg, po; format: ADME, organism-based, Macaca fascicularis; design: dose 2 mg/kg, route oral; details: in vivo
[26] = Oral bioavailability in cynomolgus monkey at 2 mg/kg; format: ADME, organism-based, Macaca fascicularis; details: in vivo
[27] = test system: Rattus norvegicus; experiment: Reduction in mean blood pressure in double transgenic rat model of hypertension at 10 mg/kg, po after 24 hrs; format: functional, organism-based; design: dose 10 mg/kg; how it was run: as §3
[28] = AUC (0 to t) in cynomolgus monkey at 2 mg/kg, po; format: ADME, organism-based, Macaca fascicularis; design: dose 2 mg/kg, route oral; details: plasma
[29] = Half life in cynomolgus monkey at 2 mg/kg, po; format: ADME, organism-based, Macaca fascicularis; design: dose 2 mg/kg, route oral; details: in vivo
[30] = Volume of distribution at steady state in cynomolgus monkey at 1 mg/kg, iv or 2 mg/kg, po; format: ADME, organism-based, Macaca fascicularis; details: in vivo, read-out: VDss
[31] = AUC (0 to 32 hrs) in cynomolgus monkey at 2 mg/kg, po; format: ADME, organism-based, Macaca fascicularis; design: time < 32 hr, dose 2 mg/kg, route oral; details: plasma

IC50 [1]: 2260 nM
Compound: CNC[C@H](CC1CCCCC1)NC(=O)N1CCC[C@@H]([C@@](O)(CCCNC(=O)N(C)C)c2cccc(Cl)c2)C1

IC50 [1]: 2.5 nM
IC50 [2]: 16.6 nM
Compound: CNC[C@H](CC1CCCCC1)NC(=O)N1CCC[C@@H]([C@@H](OCCNC(=O)OC)c2ccc(F)c(F)c2)C1

IC50 [1]: 46 nM
IC50 [2]: 141 nM
Compound: CNC[C@H](CC1CCCCC1)NC(=O)N1CCC[C@@H]([C@@](O)(CCCNC(=O)NC)c2cccc(Cl)c2)C1

IC50 [1]: 0.87 nM
IC50 [2]: 7.7 nM
Compound: CCNC[C@H](CC1CCCCC1)NC(=O)N1CCC[C@@H]([C@@H](OCCNC(=O)OC)c2cccc(Cl)c2)C1

IC50 [1]: 0.62 nM
IC50 [2]: 2.7 nM
Compound: CNC[C@H](CC1CCCCC1)NC(=O)N1CCC[C@@H]([C@@H](OCCNC(=O)OC)c2cc(F)ccc2F)C1

IC50 [1]: 0.47 nM
IC50 [2]: 4 nM
Compound: CNC[C@H](CC1CCCCC1)NC(=O)N1CCC[C@@H]([C@@H](OCCNC(=O)OC)c2cccc(C)c2)C1

IC50 [1]: 0.23 nM
IC50 [2]: 1.2 nM
Compound: CNC[C@H](CC1CCCCC1)NC(=O)N1CCC[C@@H]([C@@H](OCCNC(=O)OC)c2cc(F)cc(F)c2)C1

IC50 [1]: 0.48 nM
IC50 [2]: 2.6 nM
Cmax [3]: 63 ng/mL
Tmax [4]: 4 h
AUC(0-t) [5]: 201 ng·h/mL
half-life [6]: 7.8 h
clearance [7]: 53 mL/min/kg
Vd [8]: 51 L/kg
bioavailability [9]: 7.2%
Compound: COC(=O)NCCO[C@@H](c1cccc(Cl)c1)[C@@H]1CCCN(C(=O)N[C@H](CN)CC2CCCCC2)C1

IC50 [1]: 0.48 nM
IC50 [2]: 0.82 nM
Cmax [3]: 94 ng/mL
Tmax [4]: 3 h
AUC(0-t) [5]: 301 ng·h/mL
half-life [6]: 9.7 h
clearance [7]: 36 mL/min/kg
Vd [8]: 19 L/kg
bioavailability [9]: 9.4%
Selectivity ratio [10]: > 1000
Selectivity ratio [11]: > 1000
Selectivity ratio [12]: > 1000
half-life [13]: > 0.5 h
Cmax [14]: 33.3 ng/mL
Tmax [15]: 1 h
AUC(0-t) [16]: 130 ng·h/mL
half-life [17]: 29.2 h
clearance [18]: 11.7 mL/min/kg
Vd [19]: 9.8 L/kg
bioavailability [20]: 9.9%
Compound: CNC[C@H](CC1CCCCC1)NC(=O)N1CCC[C@@H]([C@@H](OCCNC(=O)OC)c2cccc(Cl)c2)C1
Activity [21]: Active

IC50 [1]: 0.58 nM
IC50 [2]: 3.3 nM
Compound: COC(=O)NCCO[C@@H](c1cccc(F)c1)[C@@H]1CCCN(C(=O)N[C@H](CN)CC2CCCCC2)C1

IC50 [1]: 0.59 nM
IC50 [2]: 1.8 nM
Cmax [3]: 123 ng/mL
Tmax [4]: 2 h
AUC(0-t) [5]: 380 ng·h/mL
half-life [6]: 12.7 h
clearance [7]: 58 mL/min/kg
Vd [8]: 61 L/kg
bioavailability [9]: 22.1%
Compound: CNC[C@H](CC1CCCCC1)NC(=O)N1CCC[C@@H]([C@@H](OCCNC(=O)OC)c2cccc(F)c2)C1

IC50 [1]: 0.18 nM
IC50 [2]: 3.7 nM
Cmax [3]: 5 ng/mL
Tmax [4]: 0.9 h
AUC(0-t) [5]: 10 ng·h/mL
half-life [6]: 1.8 h
clearance [7]: 34 mL/min/kg
Vd [8]: 29 L/kg
bioavailability [9]: 0.3%
Compound: CNC[C@H](CC1CCCCC1)NC(=O)N1CCC[C@@H]([C@@](O)(CCCNC(=O)OC)c2cccc(Cl)c2)C1

AUC(0-t) [5]: 832 ng·h/mL
half-life [6]: 5.9 h
Compound: CCOCCCO[C@@H](c1ccccc1)[C@@H]1CCCN(C(=O)N[C@H](CNC)CC2CCCCC2)C1

IC50 [1]: 0.61 nM
IC50 [2]: 3.4 nM
Compound: CNC[C@H](CC1CCCCC1)NC(=O)N1CCC[C@@H]([C@@H](OCCNC(=O)OC)c2cccc(Cl)c2F)C1

IC50 [1]: 2.1 nM
IC50 [2]: 18 nM
Compound: CCNC[C@H](CC1CCCCC1)NC(=O)N1CCC[C@@H]([C@@H](OCCNC(=O)OC)c2cccc(F)c2)C1

IC50 [1]: 17 nM
IC50 [2]: 79 nM
Compound: CNC[C@H](CC1CCCCC1)NC(=O)N1CCC[C@@H]([C@@](O)(CCCNC(=O)C2CC2)c2cccc(Cl)c2)C1

IC50 [1]: 0.52 nM
IC50 [2]: 1.5 nM
Cmax [3]: 54 ng/mL
Tmax [4]: 4 h
AUC [22]: 166 ng·h/mL
half-life [6]: 7.2 h
Vd [8]: 38 L/kg
F [23]: 13.1%
Compound: CNC[C@H](CC1CCCCC1)NC(=O)N1CCC[C@@H]([C@@H](OCCNC(=O)OC)c2cc(F)cc(Cl)c2)C1

IC50 [1]: 177 nM
Compound: CNC[C@H](CC1CCCCC1)NC(=O)N1CCC[C@@H]([C@@](O)(CCCNS(C)(=O)=O)c2cccc(Cl)c2)C1

IC50 [1]: 1.7 nM
IC50 [2]: 6.2 nM
Compound: CNC[C@H](CC1CCCCC1)NC(=O)N1CCC[C@@H]([C@@H](OCCNC(=O)OC)c2cccc(F)c2F)C1

IC50 [1]: 1.17 nM
IC50 [2]: 2.9 nM
Compound: CNC[C@H](CC1CCCCC1)NC(=O)N1CCC[C@@H]([C@@H](OCCNC(=O)OC)c2ccccc2)C1

IC50 [1]: 46 nM
IC50 [2]: 297 nM
Compound: CNC[C@H](CC1CCCCC1)NC(=O)N1CCC[C@@H]([C@@](O)(CCCNS(N)(=O)=O)c2cccc(Cl)c2)C1

IC50 [1]: 14 nM
IC50 [2]: 170 nM
Compound: CCOC(=O)NCCC[C@@](O)(c1cccc(Cl)c1)[C@@H]1CCCN(C(=O)N[C@H](CNC)CC2CCCCC2)C1

IC50 [1]: 0.62 nM
IC50 [2]: 2.1 nM
Compound: CNC[C@H](CC1CCCCC1)NC(=O)N1CCC[C@@H]([C@@H](OCCNC(=O)OC)c2cc(Cl)ccc2F)C1

IC50 [1]: 57 nM
Compound: CCCC(=O)NCCC[C@@](O)(c1cccc(Cl)c1)[C@@H]1CCCN(C(=O)N[C@H](CNC)CC2CCCCC2)C1

IC50 [1]: 31 nM
IC50 [2]: 200 nM
Compound: CNC[C@H](CC1CCCCC1)NC(=O)N1CCC[C@@H]([C@@](O)(CCCNC(N)=O)c2cccc(Cl)c2)C1

AUC(0-t) [5]: 21 ng·h/mL
half-life [6]: 13.5 h
clearance [18]: 2.5 mL/min/kg
Cmax [24]: 29.5 ng/mL
Tmax [25]: 1.3 h
bioavailability [26]: 1.4%
AUC(0-t) [28]: 154 ng·h/mL
half-life [29]: 9.8 h
Compound: COCCCOc1cc(C[C@@H](C[C@H](N)[C@@H](O)C[C@H](C(=O)NCC(C)(C)C(N)=O)C(C)C)C(C)C)ccc1OC
Activity [27]: Active

IC50 [2]: 16 nM
clearance [7]: 23 mL/min/kg
Vd [8]: 117 L/kg
Compound: CNC[C@H](CC1CCCCC1)NC(=O)N1CCC[C@@H]([C@@](O)(CCCNC(C)=O)c2cccc(Cl)c2)C1

IC50 [1]: 1.5 nM
IC50 [2]: 21 nM
Compound: CCC(=O)NCCC[C@@](O)(c1cccc(Cl)c1)[C@@H]1CCCN(C(=O)N[C@H](CNC)CC2CCCCC2)C1

AUC(0-t) [5]: 472 ng·h/mL
clearance [18]: 5.2 mL/min/kg
Cmax [24]: 116 ng/mL
Tmax [25]: 2.7 h
Vd [30]: 6.1 L/kg
bioavailability [26]: 16%
AUC(0-t) at 32 h [31]: 615 ng·h/mL
half-life [29]: 15 h
Compound: CNC[C@H](CC1CCCCC1)NC(=O)N1CCC[C@@H]([C@@](O)(CCCCOC)c2cccc(Cl)c2)C1
